# V1aR counter – activates human V1a receptor in oxytocin agonist counter-screen. CHO-V1R cells, Fluo-8 calcium fluorescence, agonist mode; 0% DMSO, 100% 3 nM vasopressin. 320,000 compounds, 0.25% hits. AID 2797. activation, % at 3 µM. P37288;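 active = activation above the mean activation of all tested compounds plus 3 SD, per screening run, cut at about 20% in these data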;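 note: signal is peak over basal fluorescence ratio across a 100 second FLIPR read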
# Target sequence (P37288 whole entry, looked up): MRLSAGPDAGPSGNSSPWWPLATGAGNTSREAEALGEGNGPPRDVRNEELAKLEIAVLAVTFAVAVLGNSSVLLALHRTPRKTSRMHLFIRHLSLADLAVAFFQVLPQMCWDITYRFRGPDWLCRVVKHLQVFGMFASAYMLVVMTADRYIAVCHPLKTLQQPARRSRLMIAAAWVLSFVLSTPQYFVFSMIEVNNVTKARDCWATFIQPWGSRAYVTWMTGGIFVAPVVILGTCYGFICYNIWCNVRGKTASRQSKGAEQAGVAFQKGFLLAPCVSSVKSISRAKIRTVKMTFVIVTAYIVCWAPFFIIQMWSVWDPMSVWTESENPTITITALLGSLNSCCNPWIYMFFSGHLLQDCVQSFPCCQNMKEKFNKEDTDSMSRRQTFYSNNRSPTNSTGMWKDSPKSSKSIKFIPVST
# OXTR potentiate – potentiators of human oxytocin receptor; CHO-OTR cells, Fluo-8 calcium fluorescence, potentiator mode; 0% = oxytocin EC15, 100% = EC100; activation, % at 3 µM; 320,000 compounds, 0.061% hits;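 active = activation above that plate's cutoff, the mean activation of tested compounds plus 3 SD, cut at about 6.6% in these data, passing the limit was not always enough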;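 note: 100% uses oxytocin at 75 nM as the full agonist control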
#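 System: human OTR in CHO cells; Also added: sub-maximal oxytocin, roughly EC15; Timing: compound 6 min at room temperature before oxytocin, 100 s read; Technique: Fluo-8 intracellular calcium fluorescence, ex 470-495, em 515-575 nm; Controls: oxytocin EC15 low and EC100 high; Replication: singlicate.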
# TRPN1 ag – activates the zebrafish TRPN1 channel. 220,000 compounds, 0.18% hits. HEK293 zebrafish TRPN1-YFP, Fluo-8 calcium fluorescence; 100% = response to 87 µM carbachol. activation, % at 3 µM;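 active = activation above its plate's cutoff, the mean activation of test wells on that plate plus 3 SD, cut at about 19% in these data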;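 note: 0% = DMSO alone and 100% = 87 µM carbachol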
#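 Material: zebrafish TRPN1-YFP in HEK293 cells; Doses: single test compound dose, 3 µM nominal, 0.3% DMSO; Timing: dye loading 1 h at 37 °C, then 30 min room temperature; Technique: intracellular calcium fluorescence with Fluo-8; Benchmarks: high carbachol 87 µM, low DMSO alone.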
# OXTR ag – activates the human oxytocin receptor; P30559; CHO-OTR cells, Fluo-8 calcium fluorescence; normalized: DMSO 0%, oxytocin 100%; activation, % at 3 µM; 320,000 compounds, 0.32% hits; AID 2435;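 active = activation above the mean of all tested compounds plus 3 SD, cutoff set per screening run, cut at about 20% in these data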;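 note: peak over basal fluorescence ratio from a 100 s FLIPR kinetic read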
# CRFBP-R2 agonist – agonists of human CRF-binding protein/CRF-R2 receptor complex. HEK293 CRF-R2/CRF-BP, calcium dye fluorescence (FLIPR); percent of saturating CRF peptide response. activation, % at 13.2 µM. 350,000 compounds, 0.46% hits;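 active = activation of at least 50%, plus an integration ratio under a set limit after plate pattern correction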;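 note: plate controls were neutral control wells without compound for no effect and CRF at EC100 for full effect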
# TRPML3 agonist – agonists of human TRPML3 channel; activation, % at 3 µM; HEK293 TRPML3-YFP, Fluo-8 calcium fluorescence; 100% = the carbachol control signal; Q8TDD5; 220,000 compounds, 0.29% hits;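 active = activation above its plate's cutoff, the mean activation of the plate's test wells plus 3 SD, cut at about 12% in these data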;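 note: 0% = DMSO only wells and 100% = carbachol wells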
#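 Test system: HEK293 cells stably carrying human TRPML3-YFP; Doses: single dose, 3 µM final nominal compound, 0.3% DMSO final; Schedule: dye loading 1 h 37 °C then 30 min ambient, 125 s read; Technique: Fluo-8 calcium fluorescence; Benchmarks: high control carbachol 87 µM, low control DMSO.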
# Starred values were filed as active, the others as inactive; nt = no result given. Most compounds without a hit are left out; they make up all but 0.85% or so of the library.
SMILES,V1aR counter,OXTR potentiate,TRPN1 ag,OXTR ag,CRFBP-R2 agonist,TRPML3 agonist
O=c1c2[nH]c3ccccc3c2ncn1Cc1ccco1,-0.5,-0.2,-0.5,-2.1,-2.5,-0.1
CCN(CC)C(=O)C1=C(C)N(Cc2ccc(F)cc2)C(=O)C(CC(=O)NCc2ccco2)C1 (configuration not stated),nt,nt,nt,nt,0.9,nt
COc1ccc(C2=C/C(=C/c3cccnc3)C(=O)O2)cc1OC,5.9,-11.4,0.3,2.6,144.0*,0.5
O=C(NNC(=S)Nc1cccc(C(F)(F)F)c1)c1ccc(Cl)cc1Cl,5.1,-10.1,1.7,7.4,53.9*,3.2
COc1cc(/C=C(\C#N)c2nc3c(s2)CCCC3)ccc1O,57.3*,-23.8,5.6,60.0*,nt,11.0
Cc1ccc(C(=O)N2CCN(C34CC5CC(CC(C5)C3)C4)CC2)o1,0.6,-1.1,nt,-0.2,-0.8,nt
O=C(NNC(=S)NC(=O)c1ccc(Br)cc1)c1cccc([N+](=O)[O-])c1,63.7*,-24.9,nt,31.4*,35.4,nt
O=C(c1ccccc1NS(=O)(=O)c1ccc(F)cc1)N1CCCCC1,1.2,0.1,nt,-1.0,1.7,nt
CC(=O)Nc1cccc(C(=O)/C=C/c2ccc(N(C)C)cc2)c1,132.2*,-19.4,43.8*,194.5*,195.8*,20.0*
O=C(O)C1(C(=O)O)CCC2(CCCCC2)CC1,nt,nt,nt,nt,-2.3,nt
CCCCn1c(N)c(N(CCC(C)C)C(=O)c2ccc([N+](=O)[O-])s2)c(=O)[nH]c1=O,0.3,-4.5,nt,-1.6,-1.2,nt
C=CCSc1nnc(C)c(/C=C/Nc2ccc(Cl)cc2)n1,7.3,-1.6,-0.1,4.8,113.6*,0.4
O=c1c2cc(Br)ccc2nc(-c2ccc([N+](=O)[O-])cc2)n1O,-0.2,-20.9,1.0,2.3,100.6*,0.6
CCOc1cc(/C=N/N2CCOCC2)ccc1OCc1ccc(C(=O)OC)o1,-0.5,-6.8,382.4*,-1.7,0.1,143.9*
C=C(C)CN(CC)C(=O)COc1ccc(S(=O)(=O)Nc2ccc(OC)cc2)cc1,24.1*,-22.2,11.3,28.8*,18.8,3.9
CCN1C/C(=C/c2ccc(N3CCOCC3)cc2)C(=O)/C(=C/c2ccc(N3CCOCC3)cc2)C1,21.6*,-11.7,8.9,25.7*,114.5*,10.6
CCN(CC)S(=O)(=O)c1ccc(N2CCOCC2)c(NC(=O)c2[nH]c(C)c(C(C)=O)c2C)c1,0.2,1.9,nt,-1.2,-0.4,nt
O=C(C1=NN(c2ccccc2)C2C(=O)N(c3cccc(Cl)c3)C(=O)C12)c1ccccc1 (configuration not stated),5.8,-6.5,3.1,6.7,115.7*,1.9
COc1ccc(CN(C)C(=O)c2cc(-c3ccccc3)nc3ccc(C)cc23)c(OC)c1,nt,nt,nt,nt,5.1,nt
CCCCCn1nc(C)c(/C=N/NC(=O)c2ccoc2C)c1C,0.5,-5.5,-0.3,2.0,0.4,0.6
CCOC(=O)c1sc2ncc([N+](=O)[O-])cc2c1N,3.0,-0.9,-0.1,3.3,-4.1,0.1
O=[N+]([O-])c1ccc(N(c2ccccc2)c2ccccc2)cc1,4.3,-6.7,1.5,3.5,54.5*,0.6
O=C1CC(O)(C(F)(F)F)Oc2c1ccc1ccccc21 (configuration not stated),4.3,-15.1,9.0,17.1,61.6*,-0.3
Cc1cn([C@H]2C[C@H](O)[C@@H](CNCc3ccccc3OCCCN3CCOCC3)O2)c(=O)[nH]c1=O,nt,nt,nt,nt,-1.7,nt
CCC(C(=O)Nc1ccc(C)cc1)c1ccccc1 (configuration not stated),3.8,-5.1,1.0,1.7,6.7,1.4
CCOc1ccc(NC(=O)CSc2nc3ccsc3c(=O)n2CCCCCC(=O)O)cc1,nt,nt,nt,nt,-1.1,nt
O=[n+]1c2c(n([O-])c3cc(F)c(N4CCCC4)cc31)CCC2,6.8,-2.7,2.5,6.5,46.9,5.5
Cc1cc(C)cc(Nc2cc(C)nc3nc(C)nn23)c1,-1.2,8.0,-0.1,-1.7,-2.1,0.0
CCOCCCn1c(SCc2nc3ccccc3s2)nc2ccccc2c1=O,-0.4,-3.6,-1.1,-0.5,51.5*,0.3
Cc1ccc(NC(=O)CN2C(=O)S/C(=C/c3ccc(-c4cc(C(=O)O)ccc4C)o3)C2=O)cc1C,-0.2,-9.5,0.9,-0.4,18.5,0.9
